The values that follow come from ChEMBL document CHEMBL1132688, “Synthesis of a series of 4-benzyloxyaniline analogues as neuronal N-type calcium channel blockers with improved anticonvulsant and analgesic properties” (J Med Chem, 1999).

Converted amounts (≈) assume the structure as drawn.

Data set [1] has as its target Voltage-dependent N-type calcium channel subunit alpha-1B (Homo sapiens, UniProt Q00975). Put plainly: Inhibition of N-type calcium channels in IMR32 human neuroblastoma cells. Format: functional. Put shortly:
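Differentiated IMR32 cells (dibutyryl cAMP 1 mM + BrdU 2.5 μM, 7–13 days), Indo-1 AM loaded; 10 min compound preincubation at 30 °C with 5 μM nitrendipine; high-K+ depolarization, fluorescence ratio 400/490 nm (ex 350 nm). Percent inhibition of K+-evoked Ca2+ rise; IC50 from five-point curves, four-parameter logistic fit.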

Data set [2] relates to Mus musculus. Put plainly: Anticonvulsant activity at 30 mg/kg tested against audiogenic seizure model using DBA/2 mice. Type of data set: functional. In short, it runs like this:
(§1)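 Male DBA/2 mice, 3–4 weeks old (6.5–12 g, 20–23 days), n = 5 per dose, given iv into retro-orbital sinus; tested 15 or 45 min post-dose with sound stimulus until tonic extension or max 60 s. Value is percentage of mice without tonic seizure.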

The nature of data set [3]: solubility at pH 7.4. Format: physicochemical. The following applies: buffer. In short, it runs like this:
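DMSO solution diluted 20-fold into PBS with 25 mM potassium phosphate pH 7.4 (final 5% DMSO) to precipitate; stirred 1 h at 22 °C, centrifuged 20000g 5 min; supernatant quantified by HPLC against DMSO standard.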

Data set [4] deals with Mus musculus. Put plainly: Anticonvulsant activity at 10 mg/kg tested against audiogenic seizure model using DBA/2 mice. Type of data set: functional. Put shortly:
as §1

Data set [5] is filed under the species Mus musculus. Put plainly: Anticonvulsant activity against audiogenic seizure model using DBA/2 mice. Format: functional. Put shortly: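 Male DBA/2 mice, 3–4 weeks old (6.5–12 g, 20–23 days); iv dosing into retro-orbital sinus, tested 15 or 45 min later. Sound stimulus in enclosed chamber until tonic extension or max 60 s. Tonic seizure occurrence used for ED50 by probit analysis; each mouse used once per time/dose point.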

The nature of data set [6]: solubility at pH 4. Type of data set: physicochemical. Conditions: buffer.

Sequence of Voltage-dependent N-type calcium channel subunit alpha-1B (Q00975 whole entry): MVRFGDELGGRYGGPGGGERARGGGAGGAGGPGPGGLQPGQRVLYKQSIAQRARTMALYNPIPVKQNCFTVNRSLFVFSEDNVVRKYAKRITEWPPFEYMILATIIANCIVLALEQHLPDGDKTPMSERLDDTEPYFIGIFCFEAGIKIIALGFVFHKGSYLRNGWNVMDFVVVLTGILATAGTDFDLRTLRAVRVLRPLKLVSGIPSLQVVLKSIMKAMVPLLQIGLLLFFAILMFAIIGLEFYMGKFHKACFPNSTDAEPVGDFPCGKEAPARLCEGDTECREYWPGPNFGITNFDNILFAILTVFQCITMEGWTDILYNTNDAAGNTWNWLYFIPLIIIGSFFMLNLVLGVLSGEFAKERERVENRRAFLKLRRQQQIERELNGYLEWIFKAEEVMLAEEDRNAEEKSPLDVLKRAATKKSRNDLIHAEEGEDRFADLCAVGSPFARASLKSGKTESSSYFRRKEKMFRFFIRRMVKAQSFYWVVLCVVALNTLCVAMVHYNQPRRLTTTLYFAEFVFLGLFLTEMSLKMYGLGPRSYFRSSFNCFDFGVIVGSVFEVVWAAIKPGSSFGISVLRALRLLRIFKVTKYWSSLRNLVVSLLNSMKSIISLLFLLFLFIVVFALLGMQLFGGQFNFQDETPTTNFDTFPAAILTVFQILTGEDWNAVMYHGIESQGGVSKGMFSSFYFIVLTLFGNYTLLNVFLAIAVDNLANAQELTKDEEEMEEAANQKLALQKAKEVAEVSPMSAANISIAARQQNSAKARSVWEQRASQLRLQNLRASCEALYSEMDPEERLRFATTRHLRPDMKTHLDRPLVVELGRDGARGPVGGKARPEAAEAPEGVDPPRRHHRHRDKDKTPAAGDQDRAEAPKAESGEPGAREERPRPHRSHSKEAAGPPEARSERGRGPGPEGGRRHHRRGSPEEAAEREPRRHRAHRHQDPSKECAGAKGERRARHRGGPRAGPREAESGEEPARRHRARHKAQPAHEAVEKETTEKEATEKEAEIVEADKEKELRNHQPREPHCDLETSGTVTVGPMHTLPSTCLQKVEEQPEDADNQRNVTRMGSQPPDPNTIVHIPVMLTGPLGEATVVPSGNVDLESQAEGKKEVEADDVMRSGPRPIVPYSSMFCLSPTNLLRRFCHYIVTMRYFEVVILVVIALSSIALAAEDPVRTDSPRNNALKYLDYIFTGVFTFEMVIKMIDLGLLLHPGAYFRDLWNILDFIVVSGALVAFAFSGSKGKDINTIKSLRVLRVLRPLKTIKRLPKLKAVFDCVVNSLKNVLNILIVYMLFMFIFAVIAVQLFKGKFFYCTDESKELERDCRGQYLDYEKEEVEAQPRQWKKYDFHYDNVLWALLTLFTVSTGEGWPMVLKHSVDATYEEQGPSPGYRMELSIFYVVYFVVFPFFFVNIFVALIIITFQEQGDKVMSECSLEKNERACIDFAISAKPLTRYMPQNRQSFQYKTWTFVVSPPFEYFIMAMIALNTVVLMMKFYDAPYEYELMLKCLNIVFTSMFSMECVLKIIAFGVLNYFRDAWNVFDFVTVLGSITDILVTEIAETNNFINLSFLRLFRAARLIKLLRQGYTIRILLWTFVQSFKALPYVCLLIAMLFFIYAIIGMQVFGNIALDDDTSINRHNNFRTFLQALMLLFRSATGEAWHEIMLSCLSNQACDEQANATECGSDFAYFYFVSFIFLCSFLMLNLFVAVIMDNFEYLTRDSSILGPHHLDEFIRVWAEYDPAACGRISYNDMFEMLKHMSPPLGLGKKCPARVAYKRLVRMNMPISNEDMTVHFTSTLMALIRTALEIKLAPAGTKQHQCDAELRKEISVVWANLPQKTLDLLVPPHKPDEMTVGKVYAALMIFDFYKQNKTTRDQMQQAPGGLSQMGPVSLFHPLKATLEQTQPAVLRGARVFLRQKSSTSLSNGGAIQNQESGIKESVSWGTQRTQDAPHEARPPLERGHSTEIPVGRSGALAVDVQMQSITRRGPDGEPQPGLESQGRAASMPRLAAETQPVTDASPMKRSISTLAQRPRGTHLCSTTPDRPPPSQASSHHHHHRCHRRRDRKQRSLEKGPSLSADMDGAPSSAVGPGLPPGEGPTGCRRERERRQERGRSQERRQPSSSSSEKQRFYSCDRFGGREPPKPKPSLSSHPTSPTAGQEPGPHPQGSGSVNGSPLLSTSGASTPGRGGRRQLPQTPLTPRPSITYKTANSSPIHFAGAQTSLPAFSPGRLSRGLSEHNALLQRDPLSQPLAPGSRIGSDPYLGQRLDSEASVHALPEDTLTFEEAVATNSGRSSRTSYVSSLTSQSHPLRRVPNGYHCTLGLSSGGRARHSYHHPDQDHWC

For the molecule `CC(C)=CCN(C[C@H](C)NC(=O)[C@H](CC(C)C)NC(=O)N1CCCCCC1)c1ccc(OCc2ccccc2)cc1`, the IC50 (in general, the concentration that gives 50% inhibition) in data set [1] worked out at 1000 nM.
In turn, `CC(C)C[C@H](NC(=O)N1CCCCCC1)C(=O)N1CCC(Nc2ccc(OCc3ccccc3)cc2)CC1` yielded an Anticonulsant activity in the data set with Mus musculus [2] of 60%.
On the same count and under the same terms, the same measure for `CCN(c1ccc(OCc2ccccc2)cc1)C1CCN(C(=O)[C@H](CC(C)C)NC(=O)N2CCCCCC2)CC1`: 0%.
As for `CC(C)=CCN(c1ccc(OCc2ccccc2)cc1)C1CCCN(C(=O)[C@H](CC(C)C)NC(=O)N2CCCCCC2)C1` (stereo partly drawn), the IC50 in data set [1] amounted to 1500 nM.
For the molecule `CC(C)C[C@H](NC(=O)N1CCCCCC1)C(=O)N1CCC(N(CCC(C)O)c2ccc(OCc3ccccc3)cc2)CC1` (stereo partly drawn), the IC50 in data set [1] was 4600 nM. Also, in data set [3], the solubility (usually the concentration that dissolves in the medium under given conditions) was 4 µM (≈ 2.37 µg/mL).
Consider `CC(C)=CCN(c1ccc(OCc2ccccc2)cc1)C1CCN(C(=O)[C@H](CC(C)C)NCCC(C)C)CC1`, for which the Anticonulsant activity in the data set with Mus musculus [4] came to 20%.
In turn, `CC(C)=CCN(c1ccc(OCc2ccccc2)cc1)C1CCN(C(=O)[C@H](CC(C)C)NC(=O)N2CCCCCC2)CC1` had an Anticonulsant activity with Mus musculus [2] of 0%.
Turning to `CC(C)=CCN(c1ccc(OCc2ccccc2)cc1)C1CCNCC1`, the IC50 in data set [1] amounted to 4700 nM.
On to `CC(C)=CCN(c1ccc(OCc2ccccc2)cc1)C1CCN(C(=O)[C@@H](N)CC(C)C)CC1`, for which the ED50 – broadly, the dose at which the effect has come halfway, by size or by number of responders – in the data set filed under Mus musculus [5] was found to be 6 mg/kg. The IC50 in data set [1] was determined as 670 nM. In addition, the solubility in data set [6] was determined as 100000 µM (≈ 46400 µg/mL); in data set [3], 87 µM (≈ 40.3 µg/mL).
